How the values were obtained:
[1] = system: MKN-1; assay: Growth inhibition of human MKN-1 cells measured after 48 hrs by sulforhodamine B assay; type: functional
In short: (§1)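 Panel of 39 human cancer cell lines tested at the Japanese Foundation for Cancer Research. Five concentrations per compound, spanning 10⁻¹¹–10⁻⁷ M, 10⁻¹⁰–10⁻⁶ M or 10⁻⁸–10⁻⁴ M, were used to build dose-response curves. GI₅₀ is the concentration giving 50% growth inhibition relative to control.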

[2] = system: SNB-75; assay: Growth inhibition of human SNB-75 cells measured after 48 hrs by sulforhodamine B assay; type: functional; in short: as §1
[3] = system: KM12; assay: Growth inhibition of human KM12 cells measured after 48 hrs by sulforhodamine B assay; type: functional; in short: as §1
[4] = system: NCI-H460; assay: Growth inhibition of human NCI-H460 cells measured after 48 hrs by sulforhodamine B assay; type: functional; in short: as §1
[5] = system: HCT-15; assay: Growth inhibition of human HCT-15 cells measured after 48 hrs by sulforhodamine B assay; type: functional; in short: as §1
[6] = system: SK-OV-3; assay: Growth inhibition of human SK-OV-3 cells measured after 48 hrs by sulforhodamine B assay; type: functional; in short: as §1
[7] = system: RXF 631; assay: Growth inhibition of human RXF 631 cells measured after 48 hrs by sulforhodamine B assay; type: functional; in short: as §1
[8] = system: MKN-7; assay: Growth inhibition of human MKN-7 cells measured after 48 hrs by sulforhodamine B assay; type: functional; in short: as §1
[9] = system: SF-539; assay: Growth inhibition of human SF-539 cells measured after 48 hrs by sulforhodamine B assay; type: functional; in short: as §1
[10] = Growth inhibition of human HBC4 cells measured after 48 hrs by sulforhodamine B assay; type: functional; in short: as §1
[11] = system: SF-295; assay: Growth inhibition of human SF-295 cells measured after 48 hrs by sulforhodamine B assay; type: functional; in short: as §1
[12] = biological target: T1, Protein deacetylase HDAC6 (Mus musculus, UniProt Q9Z2V5); assay: Inhibition of mouse HDAC6 expressed in 293T cells using Ac-KGLGK(Ac)-MCA as substrate incubated for 30 mins in presence of 0.1 mM DTT by fluorescence plate reader assay; set-up: species or system HEK293T
T1 sequence (Q9Z2V5 whole entry): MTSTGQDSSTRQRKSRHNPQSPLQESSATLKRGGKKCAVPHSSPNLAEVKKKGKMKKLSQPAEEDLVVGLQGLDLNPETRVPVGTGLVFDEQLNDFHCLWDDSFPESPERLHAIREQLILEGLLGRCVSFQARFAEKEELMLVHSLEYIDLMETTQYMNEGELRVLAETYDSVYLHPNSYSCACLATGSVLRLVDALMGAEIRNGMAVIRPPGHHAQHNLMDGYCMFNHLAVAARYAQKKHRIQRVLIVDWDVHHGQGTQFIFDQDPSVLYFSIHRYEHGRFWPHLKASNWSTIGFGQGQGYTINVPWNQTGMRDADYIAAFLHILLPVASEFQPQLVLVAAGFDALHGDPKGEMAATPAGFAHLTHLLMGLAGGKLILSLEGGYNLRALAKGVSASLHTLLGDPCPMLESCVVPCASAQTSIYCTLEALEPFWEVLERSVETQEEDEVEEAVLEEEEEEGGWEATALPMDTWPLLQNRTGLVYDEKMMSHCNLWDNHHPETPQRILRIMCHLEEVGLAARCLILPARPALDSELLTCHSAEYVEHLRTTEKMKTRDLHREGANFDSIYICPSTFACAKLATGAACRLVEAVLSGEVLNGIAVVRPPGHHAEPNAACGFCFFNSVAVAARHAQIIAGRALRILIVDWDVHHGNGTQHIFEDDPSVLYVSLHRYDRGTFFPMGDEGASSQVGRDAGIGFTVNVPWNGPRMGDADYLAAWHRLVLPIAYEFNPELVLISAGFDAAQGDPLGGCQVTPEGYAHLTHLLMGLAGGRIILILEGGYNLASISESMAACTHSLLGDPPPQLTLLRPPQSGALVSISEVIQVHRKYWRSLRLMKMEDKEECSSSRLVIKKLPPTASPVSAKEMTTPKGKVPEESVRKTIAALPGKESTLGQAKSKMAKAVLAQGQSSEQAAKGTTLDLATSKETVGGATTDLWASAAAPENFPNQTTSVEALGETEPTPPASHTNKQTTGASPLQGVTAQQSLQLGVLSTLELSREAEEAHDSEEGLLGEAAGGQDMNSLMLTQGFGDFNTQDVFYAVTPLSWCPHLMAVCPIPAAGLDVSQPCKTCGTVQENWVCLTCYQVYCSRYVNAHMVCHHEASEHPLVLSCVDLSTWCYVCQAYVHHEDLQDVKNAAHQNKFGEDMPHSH
In short: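 HDAC enzyme assay run in the presence of 0.1 mM dithiothreitol (DTT); IC₅₀ determined.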

[13] = system: OVCAR-4; assay: Growth inhibition of human OVCAR-4 cells measured after 48 hrs by sulforhodamine B assay; type: functional; in short: as §1
[14] = system: MDA-MB-231; assay: Growth inhibition of human MDA-MB-231 cells measured after 48 hrs by sulforhodamine B assay; type: functional; in short: as §1
[15] = system: MKN-28; assay: Growth inhibition of human MKN-28 cells measured after 48 hrs by sulforhodamine B assay; type: functional; in short: as §1
[16] = system: DU-145; assay: Growth inhibition of human DU-145 cells measured after 48 hrs by sulforhodamine B assay; type: functional; in short: as §1
[17] = system: NCI-H23; assay: Growth inhibition of human NCI-H23 cells measured after 48 hrs by sulforhodamine B assay; type: functional; in short: as §1
[18] = system: St-4; assay: Growth inhibition of human St-4 cells measured after 48 hrs by sulforhodamine B assay; type: functional; in short: as §1
[19] = system: ACHN; assay: Growth inhibition of human ACHN cells measured after 48 hrs by sulforhodamine B assay; type: functional; in short: as §1
[20] = system: MKN-74; assay: Growth inhibition of human MKN-74 cells measured after 48 hrs by sulforhodamine B assay; type: functional; in short: as §1
[21] = Selectivity index, ratio of IC50 for mouse HDAC6 expressed in 293T cells to IC50 for human HDAC1 expressed in 293T cells using Ac-KGLGK(Ac)-MCA as substrate incubated for 30 mins in presence of 0.1 mM DTT by fluorescence plate reader assay; settings: 0.5 h
In short: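 Ratio of HDAC6 IC₅₀ to HDAC1 IC₅₀, taken as selectivity for class I HDAC1 over class II HDAC6. Both enzyme assays were run in the presence of 0.1 mM DTT.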

[22] = system: MCF7; assay: Growth inhibition of human MCF7 cells measured after 48 hrs by sulforhodamine B assay; type: functional; in short: as §1
[23] = system: HT-29; assay: Growth inhibition of human HT-29 cells measured after 48 hrs by sulforhodamine B assay; type: functional; in short: as §1
[24] = biological target: Histone deacetylase 1 (Homo sapiens, UniProt Q13547); assay: Inhibition of human HDAC1 expressed in 293T cells using Ac-KGLGK(Ac)-MCA as substrate incubated for 30 mins in presence of 0.1 mM DTT by fluorescence plate reader assay; set-up: species or system HEK293T
[25] = Growth inhibition of human HBC5 cells measured after 48 hrs by sulforhodamine B assay; type: functional; in short: as §1
[26] = system: LOX IMVI; assay: Growth inhibition of human LOX IMVI cells measured after 48 hrs by sulforhodamine B assay; type: functional; in short: as §1
[27] = Growth inhibition of human BSY1 cells measured after 48 hrs by sulforhodamine B assay; type: functional; settings: BSY-1; in short: as §1
[28] = system: OVCAR-5; assay: Growth inhibition of human OVCAR-5 cells measured after 48 hrs by sulforhodamine B assay; type: functional; in short: as §1
[29] = system: MKN-45; assay: Growth inhibition of human MKN-45 cells measured after 48 hrs by sulforhodamine B assay; type: functional; in short: as §1
[30] = system: DMS-114; assay: Growth inhibition of human DMS-114 cells measured after 48 hrs by sulforhodamine B assay; type: functional; in short: as §1
[31] = system: NCI-H226; assay: Growth inhibition of human NCI-H226 cells measured after 48 hrs by sulforhodamine B assay; type: functional; in short: as §1
[32] = system: PC-3; assay: Growth inhibition of human PC-3 cells measured after 48 hrs by sulforhodamine B assay; type: functional; in short: as §1
[33] = system: A549; assay: Growth inhibition of human A549 cells measured after 48 hrs by sulforhodamine B assay; type: functional; in short: as §1
[34] = system: HCC 2998; assay: Growth inhibition of human HCC 2998 cells measured after 48 hrs by sulforhodamine B assay; type: functional; in short: as §1
[35] = system: NCI-H522; assay: Growth inhibition of human NCI-H522 cells measured after 48 hrs by sulforhodamine B assay; type: functional; in short: as §1
[36] = system: OVCAR-3; assay: Growth inhibition of human OVCAR-3 cells measured after 48 hrs by sulforhodamine B assay; type: functional; in short: as §1
[37] = system: DMS-273; assay: Growth inhibition of human DMS-273 cells measured after 48 hrs by sulforhodamine B assay; type: functional; in short: as §1
[38] = system: OVCAR-8; assay: Growth inhibition of human OVCAR-8 cells measured after 48 hrs by sulforhodamine B assay; type: functional; in short: as §1
[39] = system: U-251; assay: Growth inhibition of human U-251 cells measured after 48 hrs by sulforhodamine B assay; type: functional; in short: as §1
[40] = system: HCT-116; assay: Growth inhibition of human HCT-116 cells measured after 48 hrs by sulforhodamine B assay; type: functional; in short: as §1
[41] = system: SNB-78; assay: Growth inhibition of human SNB-78 cells measured after 48 hrs by sulforhodamine B assay; type: functional; in short: as §1
[42] = system: SF-268; assay: Growth inhibition of human SF-268 cells measured after 48 hrs by sulforhodamine B assay; type: functional; in short: as §1

Histone deacetylase 1, sequence (Q13547 whole entry): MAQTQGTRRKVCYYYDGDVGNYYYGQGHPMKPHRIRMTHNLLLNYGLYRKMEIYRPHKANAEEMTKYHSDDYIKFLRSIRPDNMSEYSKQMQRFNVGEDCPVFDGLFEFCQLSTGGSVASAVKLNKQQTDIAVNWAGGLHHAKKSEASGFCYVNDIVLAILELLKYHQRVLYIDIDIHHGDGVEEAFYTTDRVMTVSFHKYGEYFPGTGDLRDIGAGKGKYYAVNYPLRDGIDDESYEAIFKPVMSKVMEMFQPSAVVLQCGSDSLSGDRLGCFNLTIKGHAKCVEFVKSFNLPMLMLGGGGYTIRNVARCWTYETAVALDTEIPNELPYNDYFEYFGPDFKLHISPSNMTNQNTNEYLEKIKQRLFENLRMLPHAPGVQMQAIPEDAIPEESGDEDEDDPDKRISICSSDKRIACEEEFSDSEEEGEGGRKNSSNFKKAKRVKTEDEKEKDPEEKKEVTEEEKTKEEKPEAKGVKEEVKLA

SMILES: CC(C)[C@H]1NC(=O)C[C@H]2/C=C/CCSSC[C@@H](NC1=O)C(=O)N[C@H](Cc1ccccc1)C(=O)NCC(=O)O2
- GI50 [1]: 2.6 nM
- GI50 [2]: 8.7 nM
- GI50 [3]: 2.8 nM
- GI50 [4]: 6.2 nM
- GI50 [5]: 100 nM
- GI50 [6]: 2.4 nM
- GI50 [7]: 7.9 nM
- GI50 [8]: 35 nM
- GI50 [9]: 3.3 nM
- GI50 [10]: 37 nM
- GI50 [11]: 21 nM
- IC50 [12]: 54.9 nM
- GI50 [13]: 27 nM
- GI50 [14]: 8.7 nM
- GI50 [15]: 78 nM
- GI50 [16]: 3.6 nM
- GI50 [17]: 4.4 nM
- GI50 [18]: 34 nM
- GI50 [19]: 24 nM
- GI50 [20]: 5.9 nM
- Ratio IC50 [21]: 102
- GI50 [22]: 62 nM
- GI50 [23]: 3 nM
- IC50 [24]: 0.54 nM
- GI50 [25]: 84 nM
- GI50 [26]: 2.2 nM
- GI50 [27]: 36 nM
- GI50 [28]: 6.8 nM
- GI50 [29]: 64 nM
- GI50 [30]: 4.1 nM
- GI50 [31]: 4.8 nM
- GI50 [32]: 5.7 nM
- GI50 [33]: 3.4 nM
- GI50 [34]: 3.2 nM
- GI50 [35]: 0.72 nM
- GI50 [36]: 17 nM
- GI50 [37]: 20 nM
- GI50 [38]: 4.6 nM
- GI50 [39]: 22 nM
- GI50 [40]: 2.6 nM
- GI50 [41]: 8.6 nM
- GI50 [42]: 5 nM

SMILES: C/C=C1\NC(=O)[C@H]2CSSCC/C=C/[C@H](CC(=O)N[C@H](C(C)C)C(=O)N2)OC(=O)CNC1=O
- GI50 [1]: 73 nM
- GI50 [2]: 10 nM
- GI50 [3]: 45 nM
- GI50 [4]: 56 nM
- GI50 [5]: 20000 nM
- GI50 [6]: 63 nM
- GI50 [7]: 230 nM
- GI50 [8]: 380 nM
- GI50 [9]: 10 nM
- GI50 [10]: 170 nM
- GI50 [11]: 280 nM
- IC50 [12]: 859 nM
- GI50 [13]: 270 nM
- GI50 [14]: 53 nM
- GI50 [15]: 1400 nM
- GI50 [16]: 39 nM
- GI50 [17]: 130 nM
- GI50 [18]: 1100 nM
- GI50 [19]: 460 nM
- GI50 [20]: 100 nM
- Ratio IC50 [21]: 182
- GI50 [22]: 190 nM
- GI50 [23]: 42 nM
- IC50 [24]: 4.7 nM
- GI50 [25]: 630 nM
- GI50 [26]: 25 nM
- GI50 [27]: 200 nM
- GI50 [28]: 49 nM
- GI50 [29]: 1900 nM
- GI50 [30]: 43 nM
- GI50 [31]: 410 nM
- GI50 [32]: 170 nM
- GI50 [33]: 52 nM
- GI50 [34]: 32 nM
- GI50 [35]: 10 nM
- GI50 [36]: 64 nM
- GI50 [37]: 230 nM
- GI50 [38]: 54 nM
- GI50 [39]: 120 nM
- GI50 [40]: 26 nM
- GI50 [41]: 10 nM
- GI50 [42]: 110 nM

From ChEMBL document CHEMBL4715745, “Synthesis and biological evaluation of novel FK228 analogues as potential isoform selective HDAC inhibitors” (Eur J Med Chem, 2016)
